{"data": "Measured values collected from several papers", "effect on": "enzyme activity", "ABL1": "Tyrosine-protein kinase ABL1 (ABL1, Homo sapiens, UniProt P00519)", "ABL1 Q252H": "Tyrosine-protein kinase ABL1 (ABL1, Homo sapiens, UniProt P00519, Q252H)"}
{"target": "ABL1", "assay": "inhibitor", "conditions": "1 µM", "remaining activity": "107%", "Compound": "Cc1[nH]c(/C=C2\\C(=O)Nc3ccc(F)cc32)c(C)c1C(=O)N[C@H]1CCN(C(=O)N(C)C)C1"}
{"target": "ABL1 Q252H", "assay": "inhibitor, radiometric", "conditions": "1 µM", "remaining activity": "91%", "Compound": "Cc1cnc(NC2CCOCC2)nc1-n1cnc(C(=O)NC(CN)c2cc(F)cc(Cl)c2)c1 (centres unmarked)"}
{"target": "ABL1 Q252H", "assay": "inhibitor", "conditions": "10 µM", "remaining activity": "76%", "Compound": "CCCOc1ccc(OC)c(F)c1C(=O)c1ccc(C(=O)N[C@@H]2CNC[C@H]2NC(=O)c2ccc3[nH]ncc3c2)cc1"}
{"target": "ABL1 Q252H", "conditions": "10 µM", "remaining activity": "2%", "Compound": "Cc1ccc(NC(=O)c2ccc(C)c(C(F)(F)F)c2)cc1C#Cc1nn(C2CCC(O)CC2)c2ncnc(N)c12 (centres unmarked)"}
{"target": "ABL1", "assay": "inhibitor", "conditions": "1 µM", "remaining activity": "96%", "Compound": "COc1cc(Cl)c(C(=O)N[C@@H](CN[C@H]2CC[C@@H](N)CC2)Cc2ccc(C#N)cc2)cc1-c1ccc(CN[C@H](C)c2ccc(C)cc2)o1"}
{"target": "ABL1", "assay": "inhibitor, radiometric", "conditions": "10 µM", "remaining activity": "58%", "Compound": "COc1cc(Nc2cnc(C#N)c(O[C@H](C)CN(C)C)n2)ncc1-c1cnn(C)c1"}
{"target": "ABL1", "assay": "inhibitor", "conditions": "10 µM", "remaining activity": "102%", "Compound": "Cc1sc(C(=O)NC2COC2)cc1-n1cc(NC(=O)Nc2c(F)cccc2Cl)cn1"}
{"target": "ABL1", "assay": "inhibitor, radiometric", "conditions": "1 µM", "remaining activity": "93%", "Compound": "CC(C)(C)c1nc2c(s1)c1nc(N)ncc1c1ccc(NS(=O)(=O)c3c(F)cccc3F)c(F)c12"}
